Compound activity (PubChem BioAssay)
Insulin prom act – TRM-6 insulin promoter activation | TRM-6 cells, insulin promoter eGFP reporter, imaging; plate-scaled: unstimulated 0, stimulated control 100 | actives 0.81% (n = 130,000) | activation, % at 2 µM;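 active means activation at 2 µM above a set limit, confirmed on inspection of the cell images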;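 further: share of cells whose green reporter signal exceeds an intensity cutoff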
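Test system: human fetal islet-derived TRM-6 cells with tamoxifen-inducible insulin promoter–eGFP reporter. Compound dosing: 2 µM final, single concentration. Incubation: tamoxifen pre-incubation 15 h overnight, then compound exposure 48 h at 37 °C. Signal: fixed-cell fluorescence microscopy, eGFP plus Hoechst.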
A number is an active result; 0 = inactive. The sample as a whole holds a higher share of hits than the screen did.

SMILES	Insulin prom act
CCN(CC)S(=O)(=O)c1cc(C(=O)OCC(=O)Nc2cccc(C)c2C)ccc1F	0
Cc1ccc(C(=O)N/C(=C\c2ccc(-c3cccc([N+](=O)[O-])c3)o2)C(=O)NC(C)(C)C)cc1	0
Cc1sc2c(c1C)c(=O)n(-c1cccc(C(F)(F)F)c1)c(=O)n2CC(=O)NCc1ccco1	0
Cc1c2c(c(C)n1C)C(C(=O)NC1CCCCC1)N(Cc1ccccc1)C2=O (configuration not stated)	0
CC(=O)Nc1cc(-c2ccc(Cl)cc2)[nH]n1	0
CCc1ccc(C(C(=O)NCCOC)N(C(=O)Cn2nnc3ccccc32)c2cccnc2)cc1 (configuration not stated)	450
CCc1ccc(NC(=O)CC2C(=O)Nc3c2c(=O)n(C)c(=O)n3C)cc1 (configuration not stated)	0
Cc1ccc(CCNC(=O)C2CCN(S(=O)(=O)c3cccc4nsnc34)CC2)cc1	0
CCCN1C(=O)c2ccc(C(=O)NCc3ccco3)cc2C1=O	0
COc1ccc(C(=O)c2ccc(CC#N)s2)cc1	0
CC(=O)Nc1cccc(OCc2ccc(F)cc2)c1	0
CCc1ccc(/C=C2\Oc3cc(OC(=O)N4CCOCC4)ccc3C2=O)cc1	0
COc1cccc(C(=O)NC(=S)Nc2ccc(N(C)C)cc2)c1	0
CCOc1ccc(OCCC(=O)Nc2ccc(F)cc2C)cc1	0
COc1ccc(C(=O)NCCn2ccc3ccccc32)c(OC)c1	0
Cc1nc(NC(=O)c2ccc(Cl)cc2)sc1-c1csc(Nc2cccc(F)c2)n1	0
Clc1ccc(-c2nnc(-c3ccccc3)o2)c(Cl)c1	0
COc1ccc(OC)c(NC(=O)C2CCCN(S(=O)(=O)c3cccc4nsnc34)C2)c1 (configuration not stated)	0
N#C/C(=C(/O)C(Cl)c1ccccc1)c1nc2ccccc2s1 (configuration not stated)	0
COCCNC(=O)COc1ccc(Br)cc1Cl	0
O=C(NCCc1ccccc1Cl)C1CCN(S(=O)(=O)c2cccs2)CC1	0
CCCC(=O)Nc1ccc2c(c1)nc1n2CCN(C2CCCCC2)C1	0
CCCCNC(=S)NNC(=O)c1ccc(Br)o1	0
N#Cc1ccccc1Cn1cc(/C=N/Nc2ccc([N+](=O)[O-])cn2)c2ccccc21	400.0
CNS(=O)(=O)c1cc(OC)ccc1OC	0
SMILES	Insulin prom act
Cc1nnc(NC(=O)CSc2ncnc3c2cnn3-c2ccccc2C)s1	147
Fc1ccc(C(c2nnnn2Cc2ccco2)N2CCN(C3CCCCC3)CC2)cc1 (configuration not stated)	89.2
CCCN1C(=O)c2ccc(C(=O)Nc3nccs3)cc2C1=O	475.0
Cc1cccc(N2CCN(C(=O)CN3C(=O)C4CC=CCC4C3=O)CC2)c1C (configuration not stated)	0
Cn1nnnc1SCSc1nnnn1C	625
COc1cc(/C=C/C(=O)O)ccc1OCc1cnc(Cl)s1	0
O=[N+]([O-])c1ccc(COc2ccccc2/C=N/O)cc1	529
OCCN1CCN(CCCc2c3c(cc4c2CCC4)CCC3)CC1	0
CC1C2=C(CC(C)(C)CC2=O)NC2=C1C(=O)CC(C)(C)C2	0
COc1ccc(/C=N/NS(=O)(=O)c2ccccc2)cc1OS(=O)(=O)c1ccc(C)cc1	0
Cc1cccc(NC(=O)N2CCC(n3nnc4cc(C)ccc43)CC2)c1	0
COc1ccccc1/C=N/NC(=O)c1ccc(Br)cc1	0
O=C(Cn1ncc(Cl)c(Cl)c1=O)c1ccc(Cl)cc1	0
Cc1cccc(N(C(=O)Cn2nnc3ccccc32)C(C(=O)NCc2ccco2)c2ccncc2)c1C (configuration not stated)	0
CC(=O)Nc1nc(C)nc(C)c1C(C)=O	129
CC(C)n1nnnc1SCC(=O)NCCc1ccccc1	75
CCC(CC)C(=O)Nc1cccc(C(=O)Nc2nccs2)c1	75.7
CCOC(=O)C1(CCOc2ccccc2)CCN(Cc2ccc3nonc3c2)CC1	0
CCn1cc(-c2cc(C(=O)O)c3ccccc3n2)cn1	0
O=C(Nc1nccc(-c2cccs2)n1)c1ccccc1Cl	0
Cn1cc(CN2CCCC(CO)(Cc3ccccc3)C2)cn1 (configuration not stated)	0
COc1cccc(N2CCN(C3CC(=O)N(c4cccc(Cl)c4)C3=O)CC2)c1 (configuration not stated)	0
COc1ccc(OC(=O)c2cnn(-c3ccccc3)c2C)cc1	0
O=C(CSc1nnc(CCCOc2ccc(Cl)cc2Cl)o1)Nc1ccc(C(=O)O)cc1	0
CCc1ccc(C(=O)COC(=O)c2n[nH]c3ccccc23)cc1	0
SMILES	Insulin prom act
COc1ccc(OC)c(/C=N/NC(=O)c2ccc(Cn3cc([N+](=O)[O-])cn3)o2)c1	0
CCN1/C(=C\C=C(C(C)=O)C(C)=O)Sc2ccccc21	669
CCOc1ccc(Cl)cc1CSc1ncn[nH]1	0
COc1cc(NC(=O)COC(=O)/C=C/c2c(C)nn(-c3ccc(F)cc3)c2Cl)cc(OC)c1	0
CCOC(=O)N1CCC(NC(=O)Cc2ccc(-n3c(=O)[nH]c4ccccc4c3=O)cc2)CC1	500.0
CC(=O)c1ccc(NC(=O)c2cccs2)cc1	0
CCc1nnc(NC(=O)CSc2ccc(-c3ccco3)nn2)s1	0
COc1ccc(NC(=O)CSc2ccc3nnc(-c4cccnc4)n3n2)c(OC)c1	0
CCC(C)(C)NC(=O)C(c1cccc(OC)c1)N(C(=O)c1ccn[nH]1)c1cccc(OC)c1 (configuration not stated)	0
CCn1c(CNC(=O)c2cccs2)nnc1SCC(=O)Nc1ccc(Cl)cc1	650
Cc1cc(Cl)ccc1OCC(=O)N1CCCCC1	0
O=C(Nc1ccccc1)O/N=C/c1ccccc1Cl	87.1
CC1(C)N=C(N)NC(Nc2ccccc2)=N1	0
Cc1ccc(SC(C)C(=O)Nc2ccccc2C(=O)N2CCOCC2)cc1 (configuration not stated)	83
CC(C)C1OC(c2cccc(NC(=O)c3cccs3)c2)OCC1(C)C (configuration not stated)	0
CC1(C)CC(=O)C(C(=S)Nc2ccccc2)=C(NCCN2CCOCC2)C1	0
CN1C(=O)CC(C(=O)O)SC1=Nc1cccc(C(F)(F)F)c1 (configuration not stated)	0
COC(=O)c1c(C)oc2ccc(NS(=O)(=O)c3cc(OC)ccc3OC)cc12	0
O=C(O)Cc1ccc2oc(-c3cccnc3)nc2c1	0
COc1ccc(/C=N/NC(N)=S)cc1OC(=O)c1ccccc1	0
O=C(Nc1nccs1)c1cccc(NC(=O)c2ccco2)c1	0
